SMILES strings stand for the structures. Calls of active or inactive are those of the source. The rule behind the calls is not given here.

In assay [1] the target is Tumour suppressor p53/oncoprotein Mdm2 (Homo sapiens) (UniProt P04637+Q00987). Kind of assay: Inhibition of MDM2/P53 protein interaction in human HCT116 cells assessed as stabilization of p53 at 7.5 to 30 uM after 24 hrs by western blot analysis. Type of assay: cell-based. Conditions: HCT-116. Background: Immunoblotting shows a protein as a band on a membrane.
Chain of Tumour suppressor p53/oncoprotein Mdm2 (Homo sapiens) (P04637 whole entry, looked up): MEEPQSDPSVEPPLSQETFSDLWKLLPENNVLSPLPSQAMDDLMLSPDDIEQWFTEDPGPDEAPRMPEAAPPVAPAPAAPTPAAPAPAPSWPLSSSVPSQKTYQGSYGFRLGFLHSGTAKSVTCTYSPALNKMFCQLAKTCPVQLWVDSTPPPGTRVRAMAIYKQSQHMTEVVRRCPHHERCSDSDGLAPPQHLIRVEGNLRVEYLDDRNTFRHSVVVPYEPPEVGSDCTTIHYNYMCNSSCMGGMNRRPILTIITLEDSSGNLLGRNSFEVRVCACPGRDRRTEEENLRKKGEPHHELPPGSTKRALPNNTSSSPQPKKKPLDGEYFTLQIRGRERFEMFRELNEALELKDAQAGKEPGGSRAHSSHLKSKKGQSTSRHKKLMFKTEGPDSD
Chain of Tumour suppressor p53/oncoprotein Mdm2 (Homo sapiens) (Q00987 whole entry, looked up): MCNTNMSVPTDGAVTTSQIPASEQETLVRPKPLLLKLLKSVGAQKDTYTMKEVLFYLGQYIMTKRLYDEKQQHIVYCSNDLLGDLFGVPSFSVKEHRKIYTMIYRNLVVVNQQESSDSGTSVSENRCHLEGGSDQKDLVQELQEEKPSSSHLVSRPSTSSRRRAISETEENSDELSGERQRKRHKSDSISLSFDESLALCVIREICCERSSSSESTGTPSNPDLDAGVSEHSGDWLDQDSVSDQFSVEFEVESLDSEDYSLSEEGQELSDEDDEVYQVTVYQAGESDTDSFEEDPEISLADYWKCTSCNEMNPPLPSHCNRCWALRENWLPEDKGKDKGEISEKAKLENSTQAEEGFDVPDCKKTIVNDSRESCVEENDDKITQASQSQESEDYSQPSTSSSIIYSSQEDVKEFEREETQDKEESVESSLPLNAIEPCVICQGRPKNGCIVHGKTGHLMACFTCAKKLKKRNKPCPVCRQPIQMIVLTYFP
Assay [2] concerns HCT-116. Kind of assay: Induction of apoptosis in human HCT116 cells assessed as late apoptotic cells at 30 uM after 48 hrs by annexin V-FITC/propidium iodide staining-based flow cytometric analysis (reference value: 7.2%). Format: functional. (In general: A flow cytometer gives signals particle by particle.)
The subject of assay [3] is HCT-116. Kind of assay: Induction of apoptosis in human HCT116 cells assessed as early apoptotic cells at 15 uM after 48 hrs by annexin V-FITC/propidium iodide staining-based flow cytometric analysis (reference value: 1.6%). Type of assay: functional.
Assay [4] can be described thus: Downregulation of ATR expression in human HCT116 cells at 30 uM after 1 hr by Western blot analysis. Conditions: HCT-116, TDE = time-dependent effect. Format: functional, cell-based. In outline:
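HCT116 cells exposed for 1 h in complete medium; RIPA lysates quantified by BCA, equal protein separated on 8–13% SDS-PAGE, transferred to PVDF, probed with primary antibodies overnight at 4 °C and HRP secondaries, chemiluminescence read-out.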

For assay [5], the system named is HCT-116. The assay is described as follows: Antiproliferative activity against human HCT116 cells after 5 to 40 uM by SRB assay. Type of assay: functional, cell-based. Particulars: TDE = time-dependent effect. (In general: The SRB assay estimates cell density from bound dye.)
Assay [6] relates to Mus musculus. Kind of assay: Upregulation of p27 in human HCT116 cells xenografted in nude mouse at 5 to 10 mg/kg, ip administered 3 times per week measured on day 41 by Western blot analysis. Format: functional, organism-based. Particulars: HCT-116. The essentials: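 HCT116 xenografts in nude mice dosed ip at 5 or 10 mg/kg three times weekly to day 41. Portions of the excised frozen tumors were thawed on ice, homogenized in complete lysis buffer, protein quantified by Bradford, and p21, p27 and Skp2 assessed by Western blot with β-actin as internal control.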

A short description of assay [7]: Decrease in Skp2 expression in human HCT116 cells at 7.5 to 30 uM after 24 hrs by western blot analysis. Format: functional, cell-based. Particulars: HCT-116. In outline:
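HCT116 cells exposed 24 h in complete medium; lysed in RIPA buffer (pH 8.0), protein by BCA, equal loads run on 8–13% SDS-PAGE, PVDF transfer, blocked in 5% BSA/TBST, primary antibodies overnight at 4 °C, HRP secondaries 2 h RT, ECL detection; β-actin as loading control.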

For assay [8], the system named is HCT-116. The assay is described as follows: Induction of cell cycle arrest in human HCT116 cells assessed as accumulation at G2/M phase at 7.5 uM after 24 hrs by propidium iodide staining-based flow cytometric analysis in presence of RNase A (reference value: 20.6%). Format: functional.
Assay [9] concerns Mus musculus. Kind of assay: Downregulation of Skp2 in human HCT116 cells xenografted in nude mouse at 5 to 10 mg/kg, ip administered 3 times per week measured on day 41 by […]. Type of assay: functional, organism-based. Particulars: HCT-116. In outline: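 Formalin-fixed, paraffin-embedded xenograft sections (mice dosed ip three times weekly) probed with antibodies, detected by LSAB/HRP, counterstained with H&E, imaged by inverted phase-contrast microscopy.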

Assay [10] can be described thus: Antiproliferative activity against human HCT116 cells assessed as cell viability after 72 hrs by SRB assay. Format: functional, cell-based. Particulars: HCT-116, 72 h. The essentials:
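HCT116 cells in 96-well plates exposed 24, 48 or 72 h; TCA fixation, 0.4% SRB staining, dye solubilised in 10 mM Tris pH 10.0, absorbance at 515 nm; viability relative to solvent-treated control.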

The test system of another assay is SW480. The assay is described as follows: Antiproliferative activity against human SW480 cells after 24 to 72 hrs by SRB assay. Format: functional, cell-based. The essentials: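 Cells grown in 96-well plates (RPMI 1640; MRC-5 in MEM, 10% FBS, antibiotics) with compound […]; fixed in 10% TCA 30 min at 4 °C, stained 0.4% SRB in 1% acetic acid 1 h, dye dissolved in 10 mM Tris pH 10.0, A515 read; viability as % of solvent control, IC50 by nonlinear regression; mean of three independent experiments.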

Assay [11] relates to HCT-116. The assay is described as follows: Induction of cell cycle arrest in human HCT116 cells assessed as accumulation at G2/M phase at 30 uM after 48 hrs by propidium iodide staining-based flow cytometric analysis in presence of RNase A (reference value: 19.7%). Type of assay: functional.
Assay [12] can be described thus: Antiproliferative activity against p53-expressing human HCT116 cells assessed as cell viability after 72 hrs by SRB assay. Format: functional, cell-based. Conditions: HCT-116, 72 h. In outline: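 p53 wild-type and p53-null HCT116 cells in 96-well plates treated 72 h; SRB assay (TCA fix, SRB stain, Tris pH 10.0 solubilisation, A515); viability vs solvent control, IC50 by nonlinear regression.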

Assay [13] concerns HCT-116. The assay is described as follows: Induction of apoptosis in human HCT116 cells assessed as dead cells at 15 uM after 48 hrs by annexin V-FITC/propidium iodide staining-based flow cytometric analysis (reference value: 2%). Type of assay: functional.
Assay [14] concerns HCT-116. The assay is described as follows: Induction of reactive oxygen species in human HCT116 cells at 15 uM after 48 hrs by DCFH-DA staining-based flow cytometric analysis (reference value: 5.1%). Format: functional. In outline: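 HCT116 cells seeded overnight, then exposed to test compounds, alone or with NAC, for 48 h in complete medium. Loaded with 20 μM DCFH-DA for 30 min; intracellular ROS in 20 000 cells per group read by flow cytometry as histograms.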

A short description of assay [15]: Antitumor activity against human HCT116 cells xenografted in nude mouse assessed as tumor growth inhibition at 10 mg/kg, ip administered 3 times per week measured on day 41. Format: functional. Conditions: HCT-116, ip, 984 h, read-out: TGI. The essentials: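 Nude mice given 2 × 10^6 HCT116 cells subcutaneously in flank; at ~120 mm3 randomised, six per group; ip dosing in 200 μL, test agent 5 or 10 mg/kg three times weekly, irinotecan 10 mg/kg once weekly; tumour volume measured twice weekly to day 41; body weight tracked for toxicity.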

The test system of assay [16] is HCT-116. Kind of assay: Induction of cell cycle arrest in human HCT116 cells assessed as accumulation at G0/G1 phase at 30 uM after 48 hrs by propidium iodide staining-based flow cytometric analysis in presence of RNase A (reference value: 54.3%). Format: functional.

Broadly, the IC50 is the concentration that inhibits the measured activity by half. In the case of `O=C/C=C/c1ccc2c(c1)O[C@@H](CO)[C@H](c1ccc(O)c(O)c1)O2` [AMERICANIN A], the inhibition result in assay [1] was “Active”. For the same compound, the Activity with HCT-116 [2] is 36.5%; in the assay with HCT-116 [3], 12.2%; in assay [4], “tde”; with HCT-116 [5] it was “tde”; in the assay with HCT-116 [8], 27.5%; in the assay on HCT-116 [11] it was 19%. The Activity is 0.4% with HCT-116 [13], 7.9% in the assay on HCT-116 [14] and 16.4% with HCT-116 [16]. Also, the result (in the assay with Mus musculus [6]; in [7]; in the assay with Mus musculus [9]) was Active. Further, the IC50 in assay [10] is 8.7 µM; in the assay on SW480, 27.4 µM; in assay [12], 8.3 µM. Also, the inhibition in vivo at 10 mg/kg in assay [15] turned out to be 55.7%.

These data come from ChEMBL document CHEMBL3758106, “Antitumor Activity of Americanin A Isolated from the Seeds of Phytolacca americana by Regulating the ATM/ATR Signaling Pathway and the Skp2-p27 Axis in Human Colon Cancer Cells” (J Nat Prod, 2015).
